# Rows were chosen to be rich in hits. Some 3.7% of all compounds tested hit in one or more screens of this group.
# NPY-Y1 antag: NPY-Y1 (human) receptor antagonism; HEK293-CNG Y1 cells, membrane potential fluorescence; NPY at EC95, then isoproterenol; inhibition, % at 3.6 µM; actives 1% (n = 200,000);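 active = inhibition above the campaign mean inhibition of all tested compounds plus 3 SD, cut at about 20% in these data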;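 note: 0% = DMSO wells given NPY plus isoproterenol and 100% = isoproterenol alone without NPY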
#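 Test system – HEK293 Y1/CNG channel cell line · Also added – NPY agonist 25 nM, then isoproterenol 1 µM plus Ro 20-1724 25 µM · Compound dosing – one concentration, 3.6 µM, in 0.4% DMSO · Schedule – compound incubation 1 h at room temperature, readout 45 min post-stimulation · Technique – fluorescence, membrane potential probe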
# NPY-Y1 PAM-ag: human NPY-Y1 potentiation or agonism, primary screen; P25929; NPY-Y1 expressing cells, potentiator/agonist activation; activation, % at 3.6 µM; actives 0.37% (n = 220,000); AID 1304; in the data active = activation above about 33%, passing the limit was not always enough;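 note: cells stimulated with NPY at EC10 then isoproterenol at EC100; 0% = low agonist plus stimulus and 100% = saturating agonist plus stimulus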
# NPY Y2 blocker: blocks the human neuropeptide Y Y2 receptor; P49146; NPY-Y2 expressing cells, antagonist mode; inhibition, % at 2.7 µM; actives 0.99% (n = 140,000); AID 793; in the data active = inhibition above about 17%;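 note: 0% = vehicle with agonist challenge and 100% = reference antagonist with challenge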
# Furin inh: human furin inhibition. P09958. purified furin, fluorogenic substrate cleavage. inhibition, % at 20 µM or 30 µM. actives 0.061% (n = 220,000). AID 463115; in the data active = inhibition above about 25%
# NPY2 pot ag: potentiators or agonists of human neuropeptide Y receptor Y2. P49146. cells expressing NPY-Y2, potentiator/agonist read-out. activation, % at 3.6 µM. actives 0.45% (n = 220,000). AID 1359; in the data active = activation above about 27%;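 note: cells stimulated with NPY near EC25 plus isoproterenol at EC100; 0% = vehicle plus submaximal agonist and 100% = vehicle plus saturating agonist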
# KCC2 mod: KCC2 (human) Cl- transport modulation; B-score of Tl+ flux slope (higher = more flux/activation; lower = inhibition) at 10 µM; Q9H2X9; actives 2.2% (n = 190,000); KCC2 cells, thallium flux FluoZin-2 fluorescence;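 active = thallium flux slope and its plate-corrected score both differing from the plate sample mean at a set confidence after two filtering rounds, in either direction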;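 note: slope of fluorescence scaled to starting intensity during 10 to 20 s after thallium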
# Target sequence (Q9H2X9 whole entry, looked up): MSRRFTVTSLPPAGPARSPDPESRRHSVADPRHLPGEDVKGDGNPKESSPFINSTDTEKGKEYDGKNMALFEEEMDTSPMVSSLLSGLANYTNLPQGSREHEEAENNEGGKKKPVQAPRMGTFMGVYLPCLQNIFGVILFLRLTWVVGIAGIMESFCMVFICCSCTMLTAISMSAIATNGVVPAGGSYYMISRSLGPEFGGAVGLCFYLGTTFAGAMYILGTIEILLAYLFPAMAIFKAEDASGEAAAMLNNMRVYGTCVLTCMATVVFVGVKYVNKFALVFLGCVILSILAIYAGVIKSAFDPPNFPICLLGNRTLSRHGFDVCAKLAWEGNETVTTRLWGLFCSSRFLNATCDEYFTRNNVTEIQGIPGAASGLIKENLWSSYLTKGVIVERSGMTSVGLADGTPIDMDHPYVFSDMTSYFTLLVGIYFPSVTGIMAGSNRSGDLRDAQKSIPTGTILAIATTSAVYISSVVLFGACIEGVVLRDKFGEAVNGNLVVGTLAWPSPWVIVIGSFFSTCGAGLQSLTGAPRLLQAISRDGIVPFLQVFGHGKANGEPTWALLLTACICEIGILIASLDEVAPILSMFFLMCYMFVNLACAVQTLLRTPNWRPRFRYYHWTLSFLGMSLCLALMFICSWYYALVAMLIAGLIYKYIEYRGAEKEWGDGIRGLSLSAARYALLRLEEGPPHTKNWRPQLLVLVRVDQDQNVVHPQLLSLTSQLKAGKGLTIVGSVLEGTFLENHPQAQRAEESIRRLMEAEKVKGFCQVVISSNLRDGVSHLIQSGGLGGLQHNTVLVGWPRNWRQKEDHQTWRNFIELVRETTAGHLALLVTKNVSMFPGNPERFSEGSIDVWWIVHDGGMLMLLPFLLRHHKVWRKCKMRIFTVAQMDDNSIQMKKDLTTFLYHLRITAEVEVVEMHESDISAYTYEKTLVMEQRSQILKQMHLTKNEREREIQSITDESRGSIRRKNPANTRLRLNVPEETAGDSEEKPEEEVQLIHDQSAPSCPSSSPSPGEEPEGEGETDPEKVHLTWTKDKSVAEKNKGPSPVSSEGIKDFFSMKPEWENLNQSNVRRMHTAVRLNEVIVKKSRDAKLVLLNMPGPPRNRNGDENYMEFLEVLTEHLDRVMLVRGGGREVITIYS
# NPY-Y2 pot conf: human NPY-Y2 potentiation or agonism, confirmation. cell-based NPY-Y2 potentiator/agonist assay. actives 20% (n = 450). shares compounds with NPY2 pot ag. activation, % at 3.6 µM; in the data active = activation above about 33%
# NPY-Y1 potentiator: counter-screen for NPY-Y2 potentiators or agonists: NPY-Y1 potentiators or agonists | activation, % at 3.6 µM | Y1 HEK293-CNG cells, membrane potential fluorescence | shares compounds with NPY2 pot ag | actives 20% (n = 450); in the data active = activation above about 45%;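 note: cells stimulated with submaximal NPY then isoproterenol with phosphodiesterase inhibitor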
# NPY-Y1 agonist 2: counter-screen for NPY-Y2 potentiators: agonists of human NPY-Y1; shares compounds with NPY2 pot ag; HEK293 Y1-CNGC, membrane potential fluorescence, agonism; activation, % at 3.6 µM; actives 37% (n = 450); AID 1702;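 active = activation above the mean of DMSO-only control wells plus 3 SD, cut at about 18% in these data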;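 note: cells stimulated with 1 µM isoproterenol plus the PDE inhibitor Ro 20-1724; 0% = isoproterenol with DMSO and no NPY and 100% = 40 nM NPY; Y1 agonists lower the membrane potential dye signal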
# CNGC inhibitor: blocks CNG channel activity, counter-screen for NPY-Y2 potentiators | shares compounds with NPY2 pot ag | HEK293-CNG parental, isoproterenol cAMP, membrane potential fluorescence | inhibition, % at 3.6 µM | actives 32% (n = 450);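 active = inhibition above the control-well mean plus 3 SD of those wells, cut at about 22% in these data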;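 note: 0% = DMSO with isoproterenol and 100% = DMSO without isoproterenol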
# Y2 agonist ctr: activates human NPY-Y2 receptor in potentiator counter-screen. shares compounds with NPY2 pot ag. HEK293 Y2/CNGC cells, membrane potential fluorescence, agonist mode. activation, % at 3.6 µM. actives 56% (n = 450). AID 1710;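 active = activation above the mean of solvent-only control wells plus 3 SD, cut at about 10% in these data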;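 note: cells stimulated by isoproterenol with no NPY added so direct agonism is tested; 0% = DMSO with isoproterenol alone and 100% = NPY at EC100 plus isoproterenol; agonism lowers probe fluorescence through less cAMP and CNG channel opening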
# An asterisk follows results filed as active; / = not tested or not shown.
SMILES,NPY-Y1 antag,NPY-Y1 PAM-ag,NPY Y2 blocker,Furin inh,NPY2 pot ag,KCC2 mod,NPY-Y2 pot conf,NPY-Y1 potentiator,NPY-Y1 agonist 2,CNGC inhibitor,Y2 agonist ctr
N#C/C(=N\Nc1ccc(Cl)cc1)C(=O)c1ccsc1,/,36.0,/,-16.1,58.5*,-2.6,13.2,-10.5,-5.2,-0.6,6.2
Cc1cccc(CCNC(=O)C2CCN(S(=O)(=O)c3ccccc3)CC2)c1,1.5,6.9,/,-27.5,-3.9,-0.54,/,/,/,/,/
Cc1ccc(NC(=O)CSc2nc3ccccc3c(=O)n2CCCC(=O)N2CCCC2)cc1,-6.4,15.8,1.0,-12.3,9.1,-0.638,/,/,/,/,/
CCc1ccccc1NC(=O)CN(C)C(=O)CSc1nn(-c2ccc(F)cc2)c(=S)s1,0.3,1.8,10.8,-10.7,-14.8,-0.329,/,/,/,/,/
CC[C@H](C)[C@H](NC(N)=O)C(=O)Nc1ccccc1F,0.0,7.6,/,-19.7,3.0,0.0963,/,/,/,/,/
COC(=O)c1cc(C)sc1NC(=O)C1C2C=CC(CC2)C1C(=O)O (stereo unspecified),1.7,0.2,2.7,-23.9,7.3,1.71,/,/,/,/,/
CCC(Sc1ncccc1C(=O)O)C(=O)N1CCOCC1 (stereo unspecified),-3.3,7.7,3.5,-30.1,16.3,0.958,/,/,/,/,/
Cc1n[nH]c(C)c1N=Nc1ccc(Br)cc1,-8.0,30.0,/,-3.6,30.7*,0.988,13.9,26.8,0.4,17.6,4.7
Nc1nc(N2CCOCC2)cc(=O)[nH]1,2.3,7.2,0.3,-16.3,-0.5,0.952,/,/,/,/,/
CS(=O)(=O)NCc1nnc(SCc2ccc(C(F)(F)F)cc2)o1,/,1.3,/,-22.7,101.8*,0.00686,2.0,1.7,-0.6,-3.4,7.7
Cc1cc(C)n(-c2ccc(C(=O)Nc3ccc(S(=O)(=O)NCc4ccco4)cc3)cc2)n1,-1.9,5.5,1.3,4.8,37.9*,/,-1.9,-40.9,-26.2,-6.4,-9.3
COc1ccccc1NS(=O)(=O)c1cccc(-n2c(O)c(C=Nc3ccccc3C(=O)O)c3ccccc3c2=O)c1,/,32.4,/,-9.2,45.0*,-2.89,27.9,35.4,34.3*,15.8,30.1*
COc1cccc(C(=O)Nc2ccccc2F)c1,3.8,16.1,/,-20.1,30.1*,-0.594,-3.3,-5.4,5.1,3.3,-3.9
CCOC(=O)C1CCN(c2ncnc3c2cnn3-c2ccc(Cl)cc2)CC1,2.0,-1.5,9.0,-22.8,48.0*,0.0939,-21.2,-34.4,-7.5,-11.8,4.9
N#C/C(=C\c1ccc(-c2ccc([N+](=O)[O-])cc2Br)o1)C(=O)N1CCN(c2ccccc2)CC1,-2.3,-11.0,1.6,-7.3,-0.6,-0.601,/,/,/,/,/
COc1nc(/C=C/N(C)C)c([N+](=O)[O-])c(OC)n1,/,28.3,/,0.2,101.8*,0.546,-0.6,-3.3,-6.4,-17.9,-9.6
COc1ccc(C2NC(=S)NC3=C2CCc2cc(OC)ccc23)cc1 (stereo unspecified),-0.7,-11.3,0.5,-18.5,16.8,1.53,/,/,/,/,/
Cc1ccc2[nH]c(C)c(/C=N/Nc3nc4ccccc4s3)c2c1,-11.8,30.3,-4.9,-13.8,38.1*,-0.644,41.8*,53.1*,31.4*,38.1*,38.5*
Cn1c(-c2cccc([N+](=O)[O-])c2)cnc1NCc1ccc(C#N)cc1,1.9,16.9,/,-18.4,10.8,-0.26,/,/,/,/,/
CN(CCO)c1nc(N)c2c(N)nc3c(c2c1C#N)CC(=O)N3Cc1cccs1,-1.4,27.9,/,-15.2,40.2*,-1.55,-1.1,-3.9,-14.2,-10.2,-10.2
Cc1cc(C)nc(N2CCCC(C(=O)NCc3ccc4c(c3)OCO4)C2)n1 (stereo unspecified),7.6,-5.5,/,-12.5,72.4*,-0.492,-9.7,-8.9,-10.8,-8.0,-3.2
Cc1ccc2nc(NC(=O)COC(=O)c3ccco3)sc2c1,-4.7,-7.5,1.7,-10.3,12.5,/,/,/,/,/,/
Fc1ccc(NC(=S)N2CCCN(c3ccc(C(F)(F)F)cn3)CC2)c(F)c1,/,23.8,/,-14.3,42.9*,/,1.6,-35.0,-23.9,-11.1,7.8
O=c1[nH]c(=S)[nH]cc1Oc1ccc(Cl)cc1Cl,/,7.8,/,-8.7,-2.7,-0.629,/,/,/,/,/
COc1ccc(Cn2c(O)c(C=Nc3ccccc3C(=O)O)c3ccccc3c2=O)cc1,/,47.3,/,-8.2,54.1*,-1.08,17.3,29.2,28.4*,4.3,27.1*
SMILES,NPY-Y1 antag,NPY-Y1 PAM-ag,NPY Y2 blocker,Furin inh,NPY2 pot ag,KCC2 mod,NPY-Y2 pot conf,NPY-Y1 potentiator,NPY-Y1 agonist 2,CNGC inhibitor,Y2 agonist ctr
Cc1sc2cc3c(c(C(=O)c4ccccc4)[n+]2c1C)-c1cccc2cccc-3c12,1.2,15.6,6.1,-24.4,30.6*,-3.35,20.3,10.7,8.2,8.7,16.5*
CC(SC(=S)N1CCCC1)C(=O)O (stereo unspecified),0.0,19.8,/,-35.4,36.7*,0.0547,-2.9,-6.9,-0.5,2.3,12.5*
O=C(CCl)NC(=O)NC12CC3CC(CC(C3)C1)C2,-12.9,30.8,1.4,-24.6,40.8*,0.973,27.6,49.2*,34.6*,9.8,26.6*
COC(=O)c1ccc(COc2ccc(C)cc2[N+](=O)[O-])o1,/,20.2,/,-4.3,56.1*,-1.31,6.5,-10.3,-15.3,-9.7,6.0
COc1ccc(S(N)(=O)=O)cc1C(=O)NCCCN1CCN(c2ccccc2OC)CC1,-1.5,13.3,1.6,-26.0,76.3*,-0.44,-7.2,3.5,-16.9,-6.4,-1.2
CCOC(=O)c1nc(Nc2ccc(Nc3ccccc3)cc2)c2ccccc2n1,-7.5,13.5,/,-26.0,32.8*,-1.6,35.1*,36.5,9.6,18.9,32.8*
O=C1c2cccc3c(N4CCCCC4)ccc(c23)C(=O)N1CCO,2.8,-21.1,1.7,-12.5,-18.6,-1.66,/,/,/,/,/

# Bioassay records (PubChem)
